Compound activity (PubChem)
A selection: hits, their analogues and other compounds. The true share with any hit is near 2.2%.
NR2E3 ag-1 = inhibitors of NR2E3-RetCOR corepressor binding, primary screen, NR2E3 agonist project, biochemical, TR-FRET, GST-NR2E3, biotin-RetCOR | Photoreceptor-specific nuclear receptor (Homo sapiens), Q9Y5X4 | 1536-well | inhibition of corepressor binding, % at 4.78 µM | 320,000 compounds, 0.12% hits | AID 2300, 2010;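 active means percent inhibition above the cutoff of mean plus 3 SD of all tested compounds, set per screening campaign, cut at about 20% in these data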
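System: GST-NR2E3 and biotin-RetCOR proteins; probe or stimulus: 7 nM biotin-RetCOR; doses: compound at 4.8 µM, single dose; schedule: Compound–protein incubation for 5 h at 4 °C; detection: time-resolved FRET; read-out: percent inhibition; controls: biotin wells as high control, 0.6% DMSO wells as low control; format: 1536-well plates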
HIV Env fusion = inhibitors of HIV-1 Env-driven cell-cell fusion, primary screen, HeLa-JRFL effector, CEM21 target cells, luciferase. inhibition, % at 12.3 µM. AID 651610, 2012. 360,000 compounds, 1.1% hits;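 active means mean replicate inhibition score of at least 50 and every replicate individually at or above 50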
NR2E3 ag-2 = NR2E3 agonists in two-hybrid cells, primary screen, cell-based, luminescence, CHO-S, Gal4-NCOR/VP16-NR2E3 | Photoreceptor-specific nuclear receptor (Homo sapiens), Q9Y5X4 | luciferase | inhibition of corepressor binding, % at 3.98 µM | 360,000 compounds, 0.35% hits | AID 602229, 2012;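 active means inhibition above the mean of all tested compounds plus 3 SD, cut at about 70% in these data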;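 further: higher means lower luciferase signal from less NR2E3 corepressor binding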
FXN GAA850 act = FXN promoter activators, primary screen, cell-based, luciferase luminescence, HEK293 lucGAA850 | activation, % at 6 µM | 360,000 compounds, 0.56% hits | AID 540364, 2011 | HEK293 lucGAA850 FXN promoter luciferase reporter, 24 h; percent of 10 µM SAHA response;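 active means activation above the average of all compounds screened plus 3 SD, cutoff fixed separately per campaign, cut at about 7.5% in these data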
V-ATPase pHluor = regulators of yeast V-ATPase proton pumping, primary screen, pHLuorin cytosolic pH fluorescence. S. cerevisiae. response, % at 10 µM. 350,000 compounds, 0.37% hits. AID 504577, 2011; in the data active means response mostly above about 7.3%, no sharp cut-off; inactive means mostly below about 5.4%; further: actives read high
GalR3 antag = GalR3 antagonists in HEK293 cells, primary screen, cell-based, fluorescence readout; HEK293 GalR3-CNG cAMP membrane potential fluorescence; galR3 body fused to GalR1 C-terminus; inhibition, % at 3 µM; 360,000 compounds, 0.44% hits; AID 651719, 2012;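 active means inhibition above the screen-wide average plus 3 SD, cut at about 13% in these data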;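 further: forskolin and galanin both at EC90 stimulate the cells; cAMP rise reported by CNG channel membrane potential dye signal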
Target sequence (O60755 1-299 limits assumed): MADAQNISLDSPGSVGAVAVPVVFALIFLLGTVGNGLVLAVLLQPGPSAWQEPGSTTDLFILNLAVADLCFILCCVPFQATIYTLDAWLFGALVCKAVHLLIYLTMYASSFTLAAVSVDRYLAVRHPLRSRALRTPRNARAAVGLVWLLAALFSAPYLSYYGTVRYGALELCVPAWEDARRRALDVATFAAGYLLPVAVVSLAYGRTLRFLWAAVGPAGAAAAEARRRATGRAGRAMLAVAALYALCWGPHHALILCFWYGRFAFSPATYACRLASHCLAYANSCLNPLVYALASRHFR
Of the large screens only hits and unclear results are named; the others gave an inactive call.

Cc1cc(C)c(-c2csc(NC(=O)/C=C/c3cccs3)n2)c(C)c1	HIV Env fusion 63
CCOC(=O)c1c2c(n(Cc3ccccc3)c1C)C(=O)C(=O)c1ccccc1-2	HIV Env fusion 78 (no result: NR2E3 ag-1)
C[C@@H]1CN([C@H](C)CO)S(=O)(=O)c2ccc(C3=CCCCC3)cc2O[C@H]1CN(C)Cc1cncnc1	none (no result: NR2E3 ag-1, NR2E3 ag-2, FXN GAA850 act, V-ATPase pHluor, GalR3 antag)
CC(=O)Nc1ccc(NC(=O)C(C)OC(=O)/C=C/c2ccc3c(c2)OCO3)cc1 (stereo not drawn)	none
CN(Cc1ccccc1)C1=CC(=[N+]2CCCCC2)CC(C)(C)C1	GalR3 antag 41.6
CCOC(=O)c1ccccc1NC(=O)Cn1c(=O)n(Cc2ccccc2)c(=O)c2c(C)c(C)sc21	HIV Env fusion 58.4
CC[C@@H](CC1CCCCC1)C(=O)N(Cc1ccccc1)c1ccccc1	HIV Env fusion 60 (no result: NR2E3 ag-1)
C[C@H](CO)N1C[C@H](C)[C@@H](CN(C)C(=O)c2ccc(F)cc2)Oc2ncc(/C=C/c3ccccc3)cc2C1=O	none (no result: NR2E3 ag-1, NR2E3 ag-2, FXN GAA850 act, V-ATPase pHluor, GalR3 antag)
Cc1ccc(-n2nnnc2-c2cnn(-c3ccc(F)cc3)c2C(F)(F)F)cc1	HIV Env fusion 96
C/C=C/c1ccc2c(c1)O[C@@H](CN(C)C(=O)NCCC)[C@H](C)CN([C@@H](C)CO)S2(=O)=O	none (no result: NR2E3 ag-1, NR2E3 ag-2, FXN GAA850 act, V-ATPase pHluor, GalR3 antag)
CN1CCN(C(=O)C[C@H]2CC[C@H]3[C@@H](COC[C@H](O)CN3C(=O)Cc3ccccc3)O2)CC1	none (no result: NR2E3 ag-1, NR2E3 ag-2, FXN GAA850 act, V-ATPase pHluor, GalR3 antag)
COc1cccc(N(C(=O)Cc2cccs2)C(C(=O)NC2CCCC2)c2ccncc2)c1 (stereo not drawn)	none
COCCNc1nc2cc(-c3ccccc3)sc2c(=O)n1C	none (no result: NR2E3 ag-1, V-ATPase pHluor)
COc1cc2oc(=O)cc(-c3ccc(-c4ccc(CO)cc4)cc3)c2c(OC)c1OC	HIV Env fusion 117.9 (no result: NR2E3 ag-1)
CCC(C)NC(=O)CCn1ccc2cc(S(=O)(=O)N3CCCC3)ccc21 (stereo not drawn)	none
CC(=O)Nc1ccc(C(=O)OCC(=O)NC(=O)NCc2ccccc2)cc1	HIV Env fusion 71 (no result: NR2E3 ag-1)
CCN(C[C@H]1N[C@@](C)(C(=O)OC)[C@H]2C(=O)N(Cc3ccccc3)C(=O)[C@@H]12)S(=O)(=O)c1ccc(F)cc1	none (no result: NR2E3 ag-1)
C[C@H](CO)N1C[C@H](C)[C@H](CN(C)C(=O)Cc2ccccc2)OCCCC[C@H](C)Oc2ccc(NC(=O)Nc3ccccc3)cc2C1=O	none (no result: NR2E3 ag-1, NR2E3 ag-2, FXN GAA850 act, V-ATPase pHluor, GalR3 antag)
CSCCC(C(=O)N1CC2(C)CC1CC(C)(C)C2)N1C(=O)c2ccccc2C1=O (stereo not drawn)	HIV Env fusion 34
C[C@H](O)C#Cc1ccc2c(c1)O[C@@H](CN(C)C(=O)CC1CC1)[C@@H](C)CN([C@H](C)CO)S2(=O)=O	none (no result: NR2E3 ag-1, NR2E3 ag-2, FXN GAA850 act, V-ATPase pHluor, GalR3 antag)
N=c1ccn(CC(=O)c2ccc(-c3ccccc3)cc2)cc1	HIV Env fusion 68.7
Cc1[nH]nc2ncc(C(=O)c3ccccc3O)cc12	HIV Env fusion 64
CC(C)NC(=O)Nc1ccc2c(c1)CC(=O)N([C@@H](C)CO)C[C@@H](C)[C@@H](CN(C)C(=O)Nc1ccccc1)O2	none (no result: NR2E3 ag-1, NR2E3 ag-2, FXN GAA850 act, V-ATPase pHluor, GalR3 antag)
CC(C)c1ccc(OCCCN2CCC(C(O)(c3ccccc3)c3ccccc3)CC2)cc1	HIV Env fusion 79 (no result: NR2E3 ag-1, NR2E3 ag-2, FXN GAA850 act, V-ATPase pHluor)
C[C@@H]1CN([C@H](C)CO)C(=O)c2cc(NS(=O)(=O)c3cn(C)cn3)ccc2O[C@@H](C)CCCCO[C@@H]1CN(C)CC1CC1	none (no result: NR2E3 ag-1, NR2E3 ag-2, FXN GAA850 act, V-ATPase pHluor, GalR3 antag)
CCN(C[C@H]1N[C@@](C)(C(=O)OC)[C@H]2C(=O)N(Cc3ccccc3)C(=O)[C@@H]12)S(=O)(=O)c1ccc(C(C)(C)C)cc1	HIV Env fusion 84 (no result: NR2E3 ag-1)
C[C@H]1CN([C@@H](C)CO)C(=O)c2cc(C#CC3CC3)cnc2O[C@@H]1CN(C)Cc1cccc(C(=O)O)c1	none (no result: NR2E3 ag-1, NR2E3 ag-2, FXN GAA850 act, V-ATPase pHluor, GalR3 antag)
Cc1c(C(=O)Nc2ccccc2)cnn1-c1ccccc1	none
c1ccc(N2CCN(c3ncnc4scc(-c5cccs5)c34)CC2)cc1	HIV Env fusion 82
CN(C)C(=O)C[C@@H]1CC[C@@H]2[C@H](COC[C@H](O)CN2C(=O)C2CCCC2)O1	none (no result: NR2E3 ag-1, NR2E3 ag-2, FXN GAA850 act, V-ATPase pHluor, GalR3 antag)
